Test results taken from ChEMBL document CHEMBL3596157, “Heteroaromatic analogs of the resveratrol analog DMU-212 as potent anti-cancer agents” (2015).

How the values were obtained:
Type in all cases: functional
NCI-H226 = test: Growth inhibition of human NCI-H226 cells after 48 hrs by SRB assay; conditions: NCI-H226, 48 h
In short: (§1)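 NCI-60 panel screen. Cells exposed for 48 h to five concentrations (10−4, 10−5, 10−6, 10−7 and 10−8 M). Sulforhodamine B optical density is read just before compound addition (time zero) and after 48 h, for both treated and vehicle-control wells. Percent growth is calculated against control. GI50 is the concentration giving a 50% reduction in net cell growth relative to cell numbers on day 0.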

OVCAR-4 = test: Growth inhibition of human OVCAR4 cells after 48 hrs by SRB assay; conditions: OVCAR-4, 48 h; in short: as §1
SK-MEL-28 = test: Growth inhibition of human SK-MEL-28 cells after 48 hrs by SRB assay; conditions: SK-MEL-28, 48 h; in short: as §1
NCI-H23 = test: Growth inhibition of human NCI-H23 cells after 48 hrs by SRB assay; conditions: NCI-H23, 48 h; in short: as §1
PC-3 = test: Growth inhibition of human PC3 cells after 48 hrs by SRB assay; conditions: PC-3, 48 h; in short: as §1
SF-268 = test: Growth inhibition of human SF268 cells after 48 hrs by SRB assay; conditions: SF-268, 48 h; in short: as §1
[1] = Growth inhibition of human LOXIMVI cells after 48 hrs by SRB assay; conditions: LOX IMVI; in short: as §1
MDA-MB-435 = test: Growth inhibition of human MDA-MB-435 cells after 48 hrs by SRB assay; conditions: MDA-MB-435, 48 h; in short: as §1
OVCAR-3 = test: Growth inhibition of human OVCAR3 cells after 48 hrs by SRB assay; conditions: OVCAR-3, 48 h; in short: as §1
M14 = test: Growth inhibition of human M14 cells after 48 hrs by SRB assay; conditions: M14, 48 h; in short: as §1
SW-620 = test: Growth inhibition of human SW620 cells after 48 hrs by SRB assay; conditions: SW-620, 48 h
In short: (§2)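 NCI-60 panel cells; preliminary single-dose screen at 10−5 M, then five-dose testing at 10−4 to 10−8 M (tenfold steps) with 48 h exposure. SRB-stained optical density read before compound addition (time zero), after 48 h with compound, and with vehicle control. Percent growth is calculated against control. GI50 is the concentration giving 50% reduction in net growth relative to day-0 cell number.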

A498 = test: Growth inhibition of human A498 cells after 48 hrs by SRB assay; conditions: A498, 48 h; in short: as §1
SK-MEL-2 = test: Growth inhibition of human SK-MEL-2 cells after 48 hrs by SRB assay; conditions: SK-MEL-2, 48 h; in short: as §1
[2] = Growth inhibition of human RPMI8226 cells after 48 hrs by SRB assay; conditions: RPMI-8226, 48 h; in short: as §1
SNB-75 = test: Growth inhibition of human SNB75 cells after 48 hrs by SRB assay; conditions: SNB-75, 48 h; in short: as §2
UACC-62 = test: Growth inhibition of human UACC62 cells after 48 hrs by SRB assay; conditions: UACC-62, 48 h; in short: as §2
UO-31 = test: Growth inhibition of human UO31 cells after 48 hrs by SRB assay; conditions: UO-31, 48 h; in short: as §2
A549 = test: Growth inhibition of human A549/ATCC cells after 48 hrs by SRB assay; conditions: A549, 48 h; in short: as §1
SK-MEL-5 = test: Growth inhibition of human SK-MEL-5 cells after 48 hrs by SRB assay; conditions: SK-MEL-5, 48 h; in short: as §1
SR = test: Growth inhibition of human SR cells after 48 hrs by SRB assay; in short: as §2
CCRF-CEM = test: Growth inhibition of human CCRF-CEM cells after 48 hrs by SRB assay; in short: as §1
U-251 = test: Growth inhibition of human U251 cells after 48 hrs by SRB assay; conditions: U-251, 48 h; in short: as §2
[3] = Growth inhibition of human MOLT4 cells after 48 hrs by SRB assay; conditions: MOLT-4, 48 h; in short: as §1
TK-10 = test: Growth inhibition of human TK10 cells after 48 hrs by SRB assay; conditions: TK-10, 48 h; in short: as §2
[4] = Growth inhibition of human HCC2998 cells after 48 hrs by SRB assay; conditions: HCC 2998, 48 h; in short: as §1
HL-60(TB) = test: Growth inhibition of human HL-60(TB) cells after 48 hrs by SRB assay; conditions: HL-60, 48 h
In short: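 NCI-60 panel screen: cells were exposed to test agent at five concentrations (10−4, 10−5, 10−6, 10−7 and 10−8 M) for 48 h. Sulforhodamine B optical density was read at time zero and after exposure to compound or vehicle control, and growth percentage versus control was calculated. GI50 was taken as the concentration giving a 50% reduction in net cell growth relative to day 0 cell numbers.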

[5] = Growth inhibition of human HOP92 cells after 48 hrs by SRB assay; conditions: HOP-92, 48 h; in short: as §1
MDA-MB-231 = test: Growth inhibition of human MDA-MB-231/ATCC cells after 48 hrs by SRB assay; conditions: MDA-MB-231, 48 h; in short: as §1
[6] = Growth inhibition of human SF539 cells after 48 hrs by SRB assay; conditions: SF-539, 48 h; in short: as §1
MCF7 = test: Growth inhibition of human MCF7 cells after 48 hrs by SRB assay; conditions: MCF7, 48 h; in short: as §1
HOP-62 = test: Growth inhibition of human HOP62 cells after 48 hrs by SRB assay; conditions: HOP-62, 48 h; in short: as §1
K562 = test: Growth inhibition of human K562 cells after 48 hrs by SRB assay; conditions: K562, 48 h; in short: as §1
NCI-H522 = test: Growth inhibition of human NCI-H522 cells after 48 hrs by SRB assay; conditions: NCI-H522, 48 h; in short: as §1
SK-OV-3 = test: Growth inhibition of human SKOV3 cells after 48 hrs by SRB assay; conditions: SK-OV-3, 48 h; in short: as §1
IGROV-1 = test: Growth inhibition of human IGROV1 cells after 48 hrs by SRB assay; conditions: IGROV-1, 48 h; in short: as §1
[7] = Growth inhibition of human RXF393 cells after 48 hrs by SRB assay; conditions: RXF 393, 48 h; in short: as §1
HCT-15 = test: Growth inhibition of human HCT15 cells after 48 hrs by SRB assay; conditions: HCT-15, 48 h; in short: as §1
ACHN = test: Growth inhibition of human ACHN cells after 48 hrs by SRB assay; in short: as §1
[8] = Growth inhibition of human NCI-ADR-RES cells after 48 hrs by SRB assay; in short: as §1
HCT-116 = test: Growth inhibition of human HCT116 cells after 48 hrs by SRB assay; conditions: HCT-116, 48 h; in short: as §1
MDA-MB-468 = test: Growth inhibition of human MDA-MB-468 cells after 48 hrs by SRB assay; conditions: MDA-MB-468, 48 h; in short: as §1
OVCAR-5 = test: Growth inhibition of human OVCAR5 cells after 48 hrs by SRB assay; conditions: OVCAR-5, 48 h; in short: as §1
786-0 = test: Growth inhibition of human 786-0 cells after 48 hrs by SRB assay; conditions: 786-0, 48 h; in short: as §1
SN12C = test: Growth inhibition of human SN12C cells after 48 hrs by SRB assay; in short: as §1
KM12 = test: Growth inhibition of human KM12 cells after 48 hrs by SRB assay; conditions: KM12, 48 h; in short: as §1
[9] = Growth inhibition of human BT549 cells after 48 hrs by SRB assay; conditions: BT-549, 48 h; in short: as §1
[10] = Growth inhibition of human Hs578T cells after 48 hrs by SRB assay; conditions: Hs-578T; in short: as §1
DU-145 = test: Growth inhibition of human DU145 cells after 48 hrs by SRB assay; conditions: DU-145, 48 h; in short: as §1
HT-29 = test: Growth inhibition of human HT-29 cells after 48 hrs by SRB assay; conditions: HT-29, 48 h; in short: as §1
CAKI-1 = test: Growth inhibition of human Caki1 cells after 48 hrs by SRB assay; conditions: CAKI-1, 48 h; in short: as §1
Malme-3M = test: Growth inhibition of human MALME-3M cells after 48 hrs by SRB assay; in short: as §1
[11] = Growth inhibition of human SF295 cells after 48 hrs by SRB assay; conditions: SF-295, 48 h; in short: as §1
SNB-19 = test: Growth inhibition of human SNB19 cells after 48 hrs by SRB assay; conditions: SNB-19, 48 h; in short: as §1
NCI-H460 = test: Growth inhibition of human NCI-H460 cells after 48 hrs by SRB assay; conditions: NCI-H460, 48 h; in short: as §1
OVCAR-8 = test: Growth inhibition of human OVCAR8 cells after 48 hrs by SRB assay; conditions: OVCAR-8, 48 h; in short: as §1
[12] = Growth inhibition of human COLO205 cells after 48 hrs by SRB assay; conditions: COLO 205, 48 h; in short: as §1

## COc1cc(/C=C/c2cc3ccccc3[nH]2)cc(OC)c1OC
NCI-H226
  GI50: 559 nM
OVCAR-4
  GI50: 691 nM
SK-MEL-28
  GI50: 944 nM
NCI-H23
  GI50: 677 nM
PC-3
  GI50: 381 nM
SF-268
  GI50: 708 nM
[1]
  GI50: 664 nM
MDA-MB-435
  GI50: 150 nM
OVCAR-3
  GI50: 234 nM
M14
  GI50: 332 nM
SW-620
  GI50: 333 nM
A498
  GI50: 281 nM
SK-MEL-2
  GI50: 426 nM
[2]
  GI50: 388 nM
SNB-75
  GI50: 329 nM
UACC-62
  GI50: 465 nM
UO-31
  GI50: 172 nM
A549
  GI50: 624 nM
SK-MEL-5
  GI50: 305 nM
SR
  GI50: 241 nM
CCRF-CEM
  GI50: 368 nM
U-251
  GI50: 442 nM
[3]
  GI50: 854 nM
TK-10
  GI50: 21600 nM
[4]
  GI50: 2250 nM
HL-60(TB)
  GI50: 347 nM
[5]
  GI50: 201 nM
MDA-MB-231
  GI50: 1300 nM
[6]
  GI50: 231 nM
MCF7
  GI50: 395 nM
HOP-62
  GI50: 933 nM
K562
  GI50: 393 nM
NCI-H522
  GI50: 294 nM
SK-OV-3
  GI50: 676 nM
IGROV-1
  GI50: 504 nM
[7]
  GI50: 275 nM
HCT-15
  GI50: 469 nM
ACHN
  GI50: 620 nM
[8]
  GI50: 365 nM
HCT-116
  GI50: 534 nM
MDA-MB-468
  GI50: 285 nM
OVCAR-5
  GI50: 963 nM
786-0
  GI50: 802 nM
SN12C
  GI50: 1640 nM
KM12
  GI50: 436 nM
[9]
  GI50: 938 nM
[10]
  GI50: 257 nM
DU-145
  GI50: 384 nM
HT-29
  GI50: 335 nM
CAKI-1
  GI50: 382 nM
Malme-3M
  GI50: 388 nM
[11]
  GI50: 311 nM
SNB-19
  GI50: 461 nM
NCI-H460
  GI50: 374 nM
OVCAR-8
  GI50: 587 nM
[12]
  GI50: 343 nM
